Measurements: ChEMBL document CHEMBL2151003, “Synthesis and antitumor activity of ring A modified glycyrrhetinic acid derivatives” (Eur J Med Chem, 2011)
Activity calls are given as the source filed them. No cut-off for these calls is given here.

What was measured:
A549 [1] = assay: Induction of apoptosis in human A549 cells assessed as apoptotic effect at 20 uM after 24 to 48 hrs by trypan blue cell counting analysis; type: functional
Procedure, shortened: (§1)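 A549 cells (approx. 500,000 per flask) were grown 24 h, then given compound-containing medium for about 24–48 h. Collected cells were pelleted, washed in PBS and mixed 1:1 with 0.4% trypan blue in PBS, pH 7.2. An automated counter distinguished cells with intact and with damaged membranes. Results are % apoptosis ± standard error, 6 experiments each.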

A549 [2] = assay: Cytotoxicity against human A549 cells after 96 hrs by SRB assay; type: functional, cell-based
Procedure, shortened: (§2)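 Monolayer cultures in RPMI 1640 with 10% heat-inactivated FBS and penicillin/streptomycin, 37 °C, 5% CO2. Exponentially growing cells were seeded, then treated 24 h later with serial dilutions (0–30 µM; DMSO or DMF ≤0.5% final) for 96 h. Cells were fixed with 10% TCA at 4 °C, stained with 0.4% SRB and solubilized in 10 mM Tris base; A570 was read. IC50 came from semi-log dose–response curves, ≥3 independent experiments.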

[3] = Cytotoxicity against human 518A2 cells after 96 hrs by SRB assay; type: functional, cell-based; procedure, shortened: as §2
A549 [4] = assay: Induction of apoptosis in human A549 cells assessed as appearance of green fluorescent cells at 20 uM after 24 to 48 hrs by acridine orange/ethidium bromide staining based fluorescence microscopy; type: functional, cell-based
Procedure, shortened: (§3)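 Approx. 500,000 A549 cells per flask were grown 24 h, then exposed to compound-containing medium for 24–48 h. Cells from the supernatant were pelleted, washed and resuspended in PBS, mixed with AO/EB and examined by fluorescence microscopy. Green fluorescence was scored as apoptotic and red nuclei as necrotic; the read-out is qualitative.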

SW-1736 = assay: Cytotoxicity against human SW1736 cells after 96 hrs by SRB assay; type: functional, cell-based; procedure, shortened: as §2
[5] = Cytotoxicity against human Lipo cells after 96 hrs by SRB assay; type: functional, cell-based; procedure, shortened: as §2
[6] = Cytotoxicity against human A253 cells after 96 hrs by SRB assay; type: functional, cell-based; procedure, shortened: as §2
DLD-1 = assay: Cytotoxicity against human DLD1 cells after 96 hrs by SRB assay; type: functional, cell-based; procedure, shortened: as §2
8505C = assay: Cytotoxicity against human 8505C cells after 96 hrs by SRB assay; type: functional, cell-based; procedure, shortened: as §2
A549 [7] = assay: Induction of apoptosis in human A549 cells assessed as appearance of green fluorescent cells at 4 uM after 24 to 48 hrs by acridine orange/ethidium bromide staining based fluorescence microscopy; type: functional, cell-based; procedure, shortened: as §3
A2780 = assay: Cytotoxicity against human A2780 cells after 96 hrs by SRB assay; type: functional, cell-based; procedure, shortened: as §2
MCF7 = assay: Cytotoxicity against human MCF7 cells after 96 hrs by SRB assay; type: functional, cell-based; procedure, shortened: as §2
A549 [8] = assay: Induction of apoptosis in human A549 cells assessed as apoptotic effect at 4 uM after 24 to 48 hrs by trypan blue cell counting analysis; type: functional; procedure, shortened: as §1
A-431 = assay: Cytotoxicity against human A431 cells after 96 hrs by SRB assay; type: functional, cell-based; procedure, shortened: as §2
HT-29 = assay: Cytotoxicity against human HT-29 cells after 96 hrs by SRB assay; type: functional, cell-based; procedure, shortened: as §2
HCT-8 = assay: Cytotoxicity against human HCT8 cells after 96 hrs by SRB assay; type: functional, cell-based
Procedure, shortened: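 Monolayers in RPMI 1640 with 10% heat-inactivated FBS and penicillin/streptomycin, 37 °C, 5% CO2. Seeded day 0 and exposed 24 h later to serial dilutions (0–30 µM; DMSO or DMF ≤0.5% final) for 96 h. Cells were then fixed with 10% TCA at 4 °C, stained with 0.4% SRB, washed with 1% acetic acid and dissolved in 10 mM Tris, and A570 was read. IC50 from semi-log dose–response curves, ≥3 independent experiments.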

HCT-116 = assay: Cytotoxicity against human HCT116 cells after 96 hrs by SRB assay; type: functional, cell-based; procedure, shortened: as §2
A549 [9] = assay: Induction of apoptosis in human A549 cells assessed as appearance of green fluorescent cells at 8 uM after 24 to 48 hrs by acridine orange/ethidium bromide staining based fluorescence microscopy; type: functional, cell-based; procedure, shortened: as §3
A549 [10] = assay: Induction of apoptosis in human A549 cells assessed as apoptotic effect at 8 uM after 24 to 48 hrs by trypan blue cell counting analysis; type: functional; procedure, shortened: as §1

Compound | Activity (A549 [1]) | IC50 (A549 [2]) | IC50 [3] | Activity (A549 [4]) | IC50 (SW-1736) | IC50 [5] | IC50 [6] | IC50 (DLD-1) | IC50 (8505C) | Activity (A549 [7]) | IC50 (A2780) | IC50 (MCF7) | Activity (A549 [8]) | IC50 (A-431) | IC50 (HT-29) | IC50 (HCT-8) | IC50 (HCT-116) | Activity (A549 [9]) | Activity (A549 [10])
COC(=O)[C@@]1(C)CC[C@]2(C)CC[C@]3(C)C(=CC(=O)[C@@H]4[C@@]5(C)CC[C@H](OC(=O)[C@@H](N)CSCc6ccccc6)C(C)(C)[C@@H]5CC[C@]43C)[C@@H]2C1 | 60.64% | 17.9 µmol | 16.78 µmol | Active | 15.69 µmol | 16.72 µmol | 15.84 µmol | > 30 µmol | 15.45 µmol |  |  |  |  |  |  |  |  |  | 
COC(=O)[C@@]1(C)CC[C@]2(C)CC[C@]3(C)C(=CC(=O)[C@@H]4[C@@]5(C)CC[C@@H](N)C(C)(C)[C@@H]5CC[C@]43C)[C@@H]2C1 |  | 3.33 µmol | 2.74 µmol |  | 2.84 µmol | 3.3 µmol | 2.44 µmol | 3.21 µmol | 2.33 µmol | Active | 3.42 µmol | 2.55 µmol | 64.88% |  |  |  |  |  | 
CC1(C)C(=O)CC[C@]2(C)[C@H]3C(=O)C=C4[C@@H]5C[C@@](C)(C(=O)O)CC[C@]5(C)CC[C@@]4(C)[C@]3(C)CC[C@@H]12 |  | > 30 µmol | > 30 µmol |  | > 30 µmol | > 30 µmol | > 30 µmol | > 30 µmol |  |  |  | > 30 µmol |  | > 30 µmol | > 30 µmol | > 30 µmol | > 30 µmol |  | 
COC(=O)[C@@]1(C)CC[C@]2(C)CC[C@]3(C)C(=CC(=O)[C@@H]4[C@@]5(C)Cc6nccnc6C(C)(C)[C@@H]5CC[C@]43C)[C@@H]2C1 |  | > 30 µmol | > 30 µmol |  | > 30 µmol | > 30 µmol | > 30 µmol | > 30 µmol | > 30 µmol |  | > 30 µmol | > 30 µmol |  |  |  |  |  |  | 
CC1(C)[C@H](O)CC[C@]2(C)[C@H]3C(=O)C=C4[C@@H]5C[C@@](C)(C(=O)O)CC[C@]5(C)CC[C@@]4(C)[C@]3(C)CC[C@@H]12 |  | > 30 µmol | > 30 µmol |  | > 30 µmol | > 30 µmol | > 30 µmol | > 30 µmol |  |  |  | > 30 µmol |  | > 30 µmol | > 30 µmol | > 30 µmol | > 30 µmol |  | 
COC(=O)[C@@]1(C)CC[C@]2(C)CC[C@]3(C)C(=CC(=O)[C@@H]4[C@@]5(C)CCC(=O)C(C)(C)[C@@H]5CC[C@]43C)[C@@H]2C1 |  | > 30 µmol | > 30 µmol |  | 29.09 µmol | > 30 µmol | > 30 µmol | > 30 µmol | > 30 µmol |  | > 30 µmol | > 30 µmol |  |  |  |  |  |  | 
CCOC(=O)[C@@]1(C)CC[C@]2(C)CC[C@]3(C)C(=CC(=O)[C@@H]4[C@@]5(C)CC=CC(C)(C)[C@@H]5CC[C@]43C)[C@@H]2C1 |  | > 30 µmol | > 30 µmol |  |  | > 30 µmol | > 30 µmol | > 30 µmol |  |  |  | > 30 µmol |  | > 30 µmol | > 30 µmol |  | > 30 µmol |  | 
CC1(C)[C@@H](OC(=O)CNCCCN)CC[C@]2(C)[C@H]3C(=O)C=C4[C@@H]5C[C@@](C)(C(=O)OCc6ccccc6)CC[C@]5(C)CC[C@@]4(C)[C@]3(C)CC[C@@H]12 |  | 4.74 µmol | 5.14 µmol |  |  | 2.99 µmol | 1.96 µmol | 4.96 µmol | 2.07 µmol |  |  |  |  |  |  |  |  | Active | 80.57%
C=C(C)[C@@H]1CC[C@]2(C)[C@H](C(=O)C=C3[C@@H]4C[C@@](C)(C(=O)OCC)CC[C@]4(C)CC[C@]32C)[C@@]1(C)CCC(=O)O |  | > 30 µmol | > 30 µmol |  | > 30 µmol | > 30 µmol | > 30 µmol | > 30 µmol | > 30 µmol |  | > 30 µmol | > 30 µmol |  |  |  |  |  |  | 
COC(=O)[C@@]1(C)CC[C@]2(C)CC[C@]3(C)C(=CC(=O)[C@@H]4[C@@]5(C)CC[C@H](OC(=O)[C@@H](N)CSSC[C@H](N)C(=O)O[C@H]6CC[C@]7(C)[C@H]8C(=O)C=C9[C@@H]%10C[C@@](C)(C(=O)OC)CC[C@]%10(C)CC[C@@]9(C)[C@]8(C)CC[C@H]7C6(C)C)C(C)(C)[C@@H]5CC[C@]43C)[C@@H]2C1 | 40.91% | 18.75 µmol | 24.54 µmol | Active | 16.82 µmol | 22.6 µmol | 19.07 µmol | > 30 µmol | 15.1 µmol |  |  |  |  |  |  |  |  |  | 
CCOC(=O)[C@@]1(C)CC[C@]2(C)CC[C@]3(C)C(=CC(=O)[C@@H]4[C@@]5(C)CCC(=O)OC(C)(C)[C@@H]5CC[C@]43C)[C@@H]2C1 |  | > 30 µmol | > 30 µmol |  | 12.71 µmol | > 30 µmol | 28.73 µmol | > 30 µmol | > 30 µmol |  | 15 µmol | 20.58 µmol |  |  |  |  |  |  | 
COC(=O)[C@@]1(C)CC[C@]2(C)CC[C@]3(C)C(=CC(=O)[C@@H]4[C@@]5(C)CC/C(=N\O)C(C)(C)[C@@H]5CC[C@]43C)[C@@H]2C1 | 32.43% | 17.4 µmol | 18.93 µmol | Active | 13 µmol | 18.34 µmol | 13.56 µmol | 10.46 µmol | 17.18 µmol |  | 6.18 µmol | 15.95 µmol |  |  |  |  |  |  | 
CCOC(=O)[C@@]1(C)CC[C@]2(C)CC[C@]3(C)C(=CC(=O)[C@@H]4[C@@](C)(CCC(=O)O)[C@H](C(C)(C)O)CC[C@]43C)[C@@H]2C1 |  | > 30 µmol | > 30 µmol |  | > 30 µmol | > 30 µmol | > 30 µmol | > 30 µmol | > 30 µmol |  | > 30 µmol | > 30 µmol |  |  |  |  |  |  | 
CCOC(=O)[C@@]1(C)CC[C@]2(C)CC[C@]3(C)C(=CC(=O)[C@@H]4[C@@]5(C)C[C@H]6O[C@H]6C(C)(C)[C@@H]5CC[C@]43C)[C@@H]2C1 |  | > 30 µmol | > 30 µmol |  |  | > 30 µmol | > 30 µmol | > 30 µmol |  |  |  | > 30 µmol |  | > 30 µmol | > 30 µmol |  | > 30 µmol |  | 
COC(=O)[C@@]1(C)CC[C@]2(C)CC[C@]3(C)C(=CC(=O)[C@@H]4[C@@]5(C)CC[C@H](N)C(C)(C)[C@@H]5CC[C@]43C)[C@@H]2C1 |  | 2.51 µmol | 2.52 µmol |  | 2.62 µmol | 2.74 µmol | 2.36 µmol | 2.56 µmol | 2.45 µmol | Active | 3.32 µmol | 2.47 µmol | 74.21% |  |  |  |  |  | 
COC(=O)[C@@]1(C)CC[C@]2(C)CC[C@]3(C)C(=CC(=O)[C@@H]4[C@@]5(C)CC/C(=N\OC(C)C)C(C)(C)[C@@H]5CC[C@]43C)[C@@H]2C1 |  | > 30 µmol | > 30 µmol |  | > 30 µmol | > 30 µmol | > 30 µmol | > 30 µmol | > 30 µmol |  | > 30 µmol | > 30 µmol |  |  |  |  |  |  | 
